# Bioassay records (PubChem)
# E-selectin induc: induces E-selectin expression in human endothelial cells; hit rate 0.37% among 260,000; P16581; HUVEC E-selectin immunofluorescence imaging; normalized: neutral wells 0, TNF-alpha wells 100; activation, % at 7.58 µM; AID 686992;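 active means mean E-selectin-positive cell signal at least 10% of the positive control, reached in at least 60% of replicates, without over 20% cell loss; inconclusive means no rule given, readout overlaps actives, possibly toxicity-flagged; inactive means the rest, including those meeting only one limit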
#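 material = human umbilical vein endothelial cells (HUVEC), E-selectin induction | quantity = 3,000 cells/well | medium = EGM-2 growth medium on 0.1% gelatin-coated wells | technique = immunofluorescence imaging | read-out basis = % PE-positive cells | control set = TNF-alpha positive control, DMSO neutral control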
# SIRT5 block: inhibitors of human sirtuin-5 desuccinylase; hit rate 1.1% among 330,000; inhibition, % at 15 µM; Purified SirT5, succinyl-peptide AMC, trypsin-coupled fluorescence; AID 652115; Q9NXA8; in the data active means inhibition above about 15%; inconclusive means no clear call, values can overlap the other calls
# Target sequence (Q9NXA8 whole entry, looked up): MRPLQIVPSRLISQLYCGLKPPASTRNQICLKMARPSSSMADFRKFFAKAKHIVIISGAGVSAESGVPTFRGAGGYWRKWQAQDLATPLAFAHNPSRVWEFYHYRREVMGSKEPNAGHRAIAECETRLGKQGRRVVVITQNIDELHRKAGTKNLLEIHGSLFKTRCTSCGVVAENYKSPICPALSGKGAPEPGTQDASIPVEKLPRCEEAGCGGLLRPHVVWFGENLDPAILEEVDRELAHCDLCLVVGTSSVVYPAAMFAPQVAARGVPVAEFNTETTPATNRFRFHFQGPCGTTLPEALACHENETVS
# DENV2 CPE: DENV2-induced cell death inhibition | DENV2-infected cells, cytopathic effect rescue, plate reader | CPE inhibition, % at 9.99 µM | hit rate 1.7% among 350,000 | AID 651640; in the data active means CPE inhibition above about 20%, passing the limit was not always enough; inconclusive means no clear call, values can overlap the other calls; tested in BHK-21 cells;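 further: 0% = median of neutral control wells and 100% = median of positive control wells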
# An asterisk follows results filed as active; ? = inconclusive; · = no result shown. Hits are enriched below; roughly 2.9% of the tested compounds scored in any of these assays.
SMILES,E-selectin induc,SIRT5 block,DENV2 CPE
COc1ccc2c(c1)[C@H]1[C@H](CO2)[C@H](c2ccccc2)[C@]2(C)C(=O)Nc3cc(F)ccc3C(=O)N12,0,-2,-6
CCc1ccc(NC(=O)N2CCC(c3ccccc3)C2)cc1 (stereo not drawn),·,0,-4
Cc1ccc(S(=O)(=O)Nc2ccc3c(c2)C(=O)N([C@@H](C)CO)C[C@H](C)[C@@H](CN(C)S(=O)(=O)c2ccc(F)cc2)OCCCC[C@H](C)O3)cc1,0,2,?
C[C@H]1CN([C@@H](C)CO)C(=O)c2cc(NC(=O)CCN3CCOCC3)ccc2O[C@@H]1CN(C)Cc1ccncc1,362*,-4,-5
Cc1nc(Cl)sc1C(=O)Nc1ccc(C(F)(F)F)cc1,·,-2,-3
O=C(COC(=O)/C=C/c1ccc(Cl)cc1)NC1CCCCCC1,-1,-3,20
COc1ccc(-c2oc3cccnc3c2/C=C/c2ccc(OC)c(OC)c2)cc1,0,·,1
COc1ccccc1/C=C1\SC(=S)N(CCC(=O)N2CCCCC2CCO)C1=O (stereo not drawn),·,1,-4
O=C1NC[C@H](c2ccccc2)OC(=O)[C@@H](Cc2ccc(F)cc2)CC/C=C/C[C@@H]1CC(=O)N(CCO)Cc1ccccc1,0,·,47*
C[C@H]1CN([C@@H](C)CO)C(=O)c2cccc(NC(=O)Nc3cccc4ccccc34)c2O[C@@H]1CN(C)C(=O)Nc1cccc2ccccc12,0,2,-1
S=C(NC1CC1)N1CCCc2ccccc21,0,0,54*
COc1ccc(-c2cccc(C3CC=CC4C3C(=O)N(Cc3ccccc3)C4c3ccc(C(F)(F)F)cc3)c2)cc1 (stereo not drawn),0,19*,6
Cc1cc(C)nc(N/N=C/c2ccccc2OCc2ccc(Br)cc2)n1,·,-4,17
CSCCC(=O)N1CCCC(CNC(=O)c2ccc(-c3ccccc3)cc2)C1 (stereo not drawn),1,-4,-2
OC(COc1ccc(Br)cc1)CN1CCC(Cc2ccccc2)CC1 (stereo not drawn),·,30*,-5
O=C(NCC[C@H]1CC[C@H](NC(=O)C2CC2)[C@H](CO)O1)c1cc(Cl)cc(Cl)c1,0,-5,1
CCc1nnc2n1N=C(c1cccc([N+](=O)[O-])c1)CS2,3,2,-1
C[C@H](CO)N1C[C@H](C)[C@@H](CN(C)C(=O)Nc2ccc(C(F)(F)F)cc2)Oc2ccc(NC(=O)NC3CCCCC3)cc2CC1=O,0,·,?
COc1ccc(CN(C)C[C@H]2OCCCC[C@@H](C)Oc3ccc(NS(=O)(=O)c4ccccc4)cc3C(=O)N([C@H](C)CO)C[C@H]2C)cc1,0,-5,7
CCCNC(=O)N[C@H]1C=C[C@H](CC(=O)NC2CCC2)O[C@H]1CO,0,-2,26*
COc1ccc(NC(=O)Nc2cccc3c2O[C@@H](CN(C)C(=O)Nc2ccc4c(c2)OCO4)[C@@H](C)CN([C@@H](C)CO)C3=O)cc1,0,2,27*
C[C@@H]1CN([C@@H](C)CO)S(=O)(=O)c2ccc(C3=CCCCC3)cc2O[C@H]1CN(C)S(=O)(=O)c1ccc(F)cc1,0,26*,?
CN(C)CCN(Cc1ccccc1)C(=O)[C@H](Cc1ccccc1)N1C(=O)c2ccccc2C1=O,0,0,2
CC(=O)NC(c1cc(Cl)c2ccccc2c1O)C(C)C (stereo not drawn),1,·,·
C[C@H]1CN([C@@H](C)CO)C(=O)c2cc(NS(=O)(=O)c3cn(C)cn3)ccc2O[C@H]1CN(C)Cc1ccc(C(=O)O)cc1,·,-4,19
SMILES,E-selectin induc,SIRT5 block,DENV2 CPE
Cc1nn(CC#N)c(=O)n1-c1ccc(Cl)cc1,3,-1,7
C[C@H](CO)N1C[C@H](C)[C@H](CN(C)Cc2ccc(C(=O)Nc3ccccc3N)cc2)Oc2c(NC(=O)Nc3ccc(F)cc3)cccc2C1=O,-15,·,36*
C[C@H]1CN([C@@H](C)CO)C(=O)c2cc(NC(=O)C3CC3)ccc2O[C@H]1CN(C)Cc1ccc(Oc2ccccc2)cc1,·,7,-1
CO[C@@H](CN(C)S(=O)(=O)c1cccc(Cl)c1)[C@@H](C)CN([C@@H](C)CO)S(=O)(=O)c1cccc(Cl)c1,0,4,?
NC(=S)NN=C1CCC2(CCCCC2)CC1,·,25*,-1
C[C@@H]1CN([C@H](C)CO)C(=O)c2c(c3ccccc3n2C)-c2ccccc2CO[C@@H]1CN(C)Cc1cccc2c1OCCCO2,-4,20*,28*
CC(C)C#Cc1ccc2c(c1)O[C@@H](CN(C)C(=O)NC(C)C)[C@@H](C)CN([C@H](C)CO)S2(=O)=O,0,6,-2
Cc1noc(C)c1S(=O)(=O)Nc1ccc2c(c1)C(=O)N([C@@H](C)CO)C[C@@H](C)[C@H](CN(C)Cc1ccc(Oc3ccccc3)cc1)O2,-2,4,-2
O=C(Nc1ccc(Cl)cc1)C1CCN(C(=O)c2cccs2)CC1,·,0,3
CC(C)CC#Cc1ccc2c(c1)O[C@H](CN(C)Cc1cncnc1)[C@H](C)CN([C@@H](C)CO)S2(=O)=O,0,0,-4
C[C@@H]1CCCCO[C@H](CN(C)C(=O)Nc2cccc3ccccc23)[C@@H](C)CN([C@@H](C)CO)C(=O)c2cc(NS(=O)(=O)c3cn(C)cn3)ccc2O1,0,·,89*
COC(=O)C1=C(C)N(CCCC(=O)O)C(=O)NC1c1ccc(-c2ccccc2)cc1 (stereo not drawn),·,2,-8
COc1ccccc1NC(=O)Nc1nnc([C@@H]2C[C@H](O)[C@@H](CO)O2)s1,5,0,-3
C[C@@H](O)C#Cc1ccc([C@@H]2[C@H](CO)N3CCCCN(CC4CC4)C[C@@H]23)cc1,0,4,-7
CC1(C)CC(=O)c2c(-c3cccnc3)n[nH]c2C1,·,15*,·
NC(=O)c1cccc([N+](=O)[O-])c1,·,·,-1
CC(C)NC(=O)N(C)C[C@@H]1Oc2cc(C#Cc3ccccn3)ccc2S(=O)(=O)N([C@H](C)CO)C[C@H]1C,0,1,22*
Cc1nc(N)sc1C(=O)N1N=N1,·,-3,0
COCC(=O)N1CC(=O)N2[C@H](CO)[C@H](c3ccc(C#Cc4cccc(OC)c4)cc3)[C@@H]2C1,0,0,40*
CC1CCN(C(=O)c2[nH]cnc2C(=O)NCc2ccccc2)CC1,0,1,7
CCOC(=O)[C@H]1[C@H]2COc3ccccc3[C@@H]2N2C(=O)c3cc(C)ccc3NC(=O)[C@@]12C,0,·,5
C[C@@H]1CN([C@@H](C)CO)C(=O)c2cc(NC(=O)NC3CCCCC3)ccc2O[C@@H]1CN(C)S(=O)(=O)c1ccc(Cl)cc1,27*,3,-3
O=C(C[C@@H]1CC[C@H]2[C@@H](COC[C@@H](O)CN2CC2CC2)O1)NCC1CC1,0,-2,6
COc1ccc2c3c([nH]c2c1)[C@H](CO)N(C(=O)Nc1ccc(F)cc1)CC31CCN(S(=O)(=O)c2ccccc2)CC1,-1,·,?
C[C@H]1CN([C@@H](C)CO)C(=O)c2cccc(NC(=O)NC3CCCCC3)c2O[C@H]1CN(C)C(=O)Nc1ccc2c(c1)OCO2,0,2,3
